Laboratory results reported in ChEMBL document CHEMBL1914430, “Synthesis of some new 1,3,5-trisubstituted pyrazolines bearing benzene sulfonamide as anticancer and anti-inflammatory agents” (Bioorg Med Chem Lett, 2011).

Columns and labels:
Rattus norvegicus [1] = experiment: Antiinflammatory activity in Wistar rat assessed as inhibition of carrageenan-induced hind paw edema at 20 mg/kg, po administered 30 mins before carrageenan challenge measured after 3 hrs by plethysmometer; type: functional
In short: (§1)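 Wistar rats of either sex, 150–175 g, fasted 16 h, n = 6 per group. Compound given orally at 20 mg/kg as a suspension in 1% CMC in water (10 mL/kg); controls got vehicle only. After 30 min, 0.1 mL of 1% carrageenan in saline was injected subplantar into the left hind paw. Paw volume was measured by plethysmometer at 0, 3 and 5 h. Inhibition = (1 − Vt/Vc) × 100, reported as mean ± SEM.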

Rattus norvegicus [2] = experiment: Antiinflammatory activity in Wistar rat assessed as inhibition of carrageenan-induced hind paw edema at 20 mg/kg, po administered 30 mins before carrageenan challenge measured after 5 hrs by plethysmometer; type: functional; in short: as §1

SMILES | inhibition in vivo at 20 mg/kg (Rattus norvegicus [1]) [%] | inhibition in vivo at 20 mg/kg (Rattus norvegicus [2]) [%]
Cc1cc(O)c(C2=NN(c3ccc(S(N)(=O)=O)cc3)C(c3ccccc3)C2)cc1Cl (stereo not drawn) | 47.4 | 60.3
COc1cc(C)c(Cl)cc1C1=NN(c2ccc(S(N)(=O)=O)cc2)C(c2cccc(O)c2)C1 (stereo not drawn) | 39.5 | 16.7
COc1cc(C)c(Cl)cc1C1=NN(c2ccc(S(N)(=O)=O)cc2)C(c2ccccc2)C1 (stereo not drawn) | 55.3 | 59.5
COc1cc(C)c(Cl)cc1C1=NN(c2ccc(S(N)(=O)=O)cc2)C(/C=C/c2ccccc2)C1 (stereo not drawn) | 55.3 | 52.4
